Assay results reported in ChEMBL document CHEMBL4270599, “Synthesis of a 3'-C-ethynyl-β-d-ribofuranose purine nucleoside library: Discovery of C7-deazapurine analogs as potent antiproliferative nucleosides” (Eur J Med Chem, 2018).

Tests used:
A498 = assay: Growth inhibition of human A498 cells assessed as cell growth at 10^-8 M incubated for 48 hrs by sulforhodamine B assay relative to control; assay type: functional; settings: A498, 48 h, read-out: Activity
CCRF-CEM [1] = assay: Growth inhibition of human CCRF-CEM cells assessed as cell growth at 10^-7 M incubated for 48 hrs by sulforhodamine B assay relative to control; assay type: functional; settings: read-out: Activity
M14 = assay: Cytotoxicity against human M14 cells after 48 hrs by SRB assay; assay type: functional; settings: M14, 48 h; for GI50: read-out: pGI50 (converted)
[2] = Antiproliferative activity against HELF cells after 4 days by Coulter counter method; assay type: cell-based; settings: Homo sapiens, 96 h
HL-60(TB) = assay: Growth inhibition of human HL-60(TB) cells assessed as cell growth at 10^-7 M incubated for 48 hrs by sulforhodamine B assay relative to control; assay type: functional; settings: HL-60, 48 h, read-out: Activity
HT-29 = assay: Growth inhibition of human HT-29 cells assessed as cell growth at 10^-8 M incubated for 48 hrs by sulforhodamine B assay relative to control; assay type: functional; settings: HT-29, 48 h, read-out: Activity
786-0 = assay: Growth inhibition of human 786-0 cells assessed as cell growth at 10^-7 M incubated for 48 hrs by sulforhodamine B assay relative to control; assay type: functional; settings: 786-0, 48 h, read-out: Activity
OVCAR-4 = assay: Growth inhibition of human OVCAR4 cells assessed as cell growth at 10^-7 M incubated for 48 hrs by sulforhodamine B assay relative to control; assay type: functional; settings: OVCAR-4, 48 h, read-out: Activity
KM12 = assay: Growth inhibition of human KM12 cells assessed as cell growth at 10^-6 M incubated for 48 hrs by sulforhodamine B assay relative to control; assay type: functional; settings: KM12, 48 h, read-out: Activity
ACHN = assay: Growth inhibition of human ACHN cells assessed as cell growth at 10^-5 M incubated for 48 hrs by sulforhodamine B assay relative to control; assay type: functional; settings: read-out: Activity
Malme-3M = assay: Growth inhibition of human MALME-3M cells assessed as cell growth at 10^-7 M incubated for 48 hrs by sulforhodamine B assay relative to control; assay type: functional; settings: read-out: Activity
UACC-62 = assay: Growth inhibition of human UACC62 cells assessed as cell growth at 10^-6 M incubated for 48 hrs by sulforhodamine B assay relative to control; assay type: functional; settings: UACC-62, 48 h, read-out: Activity
HOP-92 = assay: Growth inhibition of human HOP92 cells assessed as cell growth at 10^-8 M incubated for 48 hrs by sulforhodamine B assay relative to control; assay type: functional; settings: HOP-92, 48 h, read-out: Activity
HCT-15 = assay: Growth inhibition of human HCT15 cells assessed as cell growth at 10^-5 M incubated for 48 hrs by sulforhodamine B assay relative to control; assay type: functional; settings: HCT-15, 48 h, read-out: Activity
NCI-H522 = assay: Growth inhibition of human NCI-H522 cells assessed as cell growth at 10^-8 M incubated for 48 hrs by sulforhodamine B assay relative to control; assay type: functional; settings: NCI-H522, 48 h, read-out: Activity
IGROV-1 = assay: Growth inhibition of human IGROV1 cells assessed as cell growth at 10^-4 M incubated for 48 hrs by sulforhodamine B assay relative to control; assay type: functional; settings: IGROV-1, 48 h, read-out: Activity
NCI-H322M = assay: Cytotoxicity against human NCI-H322M cells after 48 hrs by SRB assay; assay type: functional; settings: for GI50: read-out: pGI50 (converted)
OVCAR-8 = assay: Cytotoxicity against human OVCAR8 cells after 48 hrs by SRB assay; assay type: functional; settings: OVCAR-8, 48 h; for GI50: read-out: pGI50 (converted); for CC50: read-out: pLC50 (the source's name) (converted)
BT-549 = assay: Cytotoxicity against human BT549 cells after 48 hrs by SRB assay; assay type: functional; settings: BT-549, 48 h; for GI50: read-out: pGI50 (converted)
NCI-H226 = assay: Growth inhibition of human NCI-H226 cells assessed as cell growth at 10^-8 M incubated for 48 hrs by sulforhodamine B assay relative to control; assay type: functional; settings: NCI-H226, 48 h, read-out: Activity
HUVEC = assay: Antiproliferative activity against HUVEC cells after 4 days by Coulter counter method; assay type: cell-based; settings: Homo sapiens, 96 h
How it was run: (§1)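 Primary HUVEC, primary HMVEC-d and the HMEC-1 line seeded at 20,000 cells/well in gelatin-coated plates in EC growth medium (EGM2). After overnight incubation, 5-fold compound dilutions added. Cells proliferated four days with compound, then trypsinized and counted by Coulter counter to derive IC₅₀.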

EKVX = assay: Growth inhibition of human EKVX cells assessed as cell growth at 10^-7 M incubated for 48 hrs by sulforhodamine B assay relative to control; assay type: functional; settings: read-out: Activity
MOLT-4 = assay: Growth inhibition of human MOLT4 cells assessed as cell growth at 10^-6 M incubated for 48 hrs by sulforhodamine B assay relative to control; assay type: functional; settings: MOLT-4, 48 h, read-out: Activity
HMEC-1 = assay: Antiproliferative activity against HMEC1 cells after 4 days by Coulter counter method; assay type: cell-based; settings: Homo sapiens, HMEC-1, 96 h; how it was run: as §1
NCI/ADR-RES [3] = assay: Cytotoxicity against human NCI-ADR-RES cells after 48 hrs by SRB assay; assay type: functional; settings: for GI50: read-out: pGI50 (converted); for CC50: read-out: pLC50 (the source's name) (converted)
MCF7 = assay: Growth inhibition of human MCF7 cells assessed as cell growth at 10^-6 M incubated for 48 hrs by sulforhodamine B assay relative to control; assay type: functional; settings: MCF7, 48 h, read-out: Activity
SNB-19 = assay: Cytotoxicity against human SNB19 cells after 48 hrs by SRB assay; assay type: functional; settings: SNB-19, 48 h; for GI50: read-out: pGI50 (converted)
NCI/ADR-RES [4] = assay: Growth inhibition of human NCI/ADR-RES cells assessed as cell growth at 10^-8 M incubated for 48 hrs by sulforhodamine B assay relative to control; assay type: functional; settings: read-out: Activity
NCI-H460 = assay: Growth inhibition of human NCI-H460 cells assessed as cell growth at 10^-8 M incubated for 48 hrs by sulforhodamine B assay relative to control; assay type: functional; settings: NCI-H460, 48 h, read-out: Activity
Hs-578T = assay: Growth inhibition of human Hs 578T cells assessed as cell growth at 10^-7 M incubated for 48 hrs by sulforhodamine B assay relative to control; assay type: functional; settings: read-out: Activity
RPMI-8226 = assay: Cytotoxicity against human RPMI8226 cells after 48 hrs by SRB assay; assay type: functional; settings: RPMI-8226, 48 h; for CC50: read-out: LC50 (the source's name); for GI50: read-out: pGI50 (converted)
CCRF-CEM [5] = assay: Growth inhibition of human CCRF-CEM cells assessed as cell growth at 10^-5 M incubated for 48 hrs by sulforhodamine B assay relative to control; assay type: functional; settings: read-out: Activity
[6] = read-out: LC50 (the source's name)
[7] = read-out: pLC50 (the source's name) (converted)

C#C[C@@]1(O)[C@@H](CO)O[C@@H](n2cc(F)c3c(N)ncnc32)[C@@H]1O
growth at 0.01 µM (A498): 86% | growth at 0.1 µM (CCRF-CEM [1]): 81% | CC50 (M14; [6]): > 100 µM | TGI (M14; read-out: TGI): 2.39 µM | GI50 (M14): 0.479 µM | TGI (M14; read-out: pTGI (converted)): 2.4 µM | IC50 [2]: 0.076 µM | growth at 0.1 µM (HL-60(TB)): 103% | growth at 0.01 µM (HT-29): 96% | growth at 0.1 µM (786-0): 87% | growth at 0.1 µM (OVCAR-4): 90% | growth at 1 µM (KM12): 35% | growth at 10 µM (ACHN): 2% | growth at 0.1 µM (Malme-3M): 98% | growth at 1 µM (UACC-62): 12% | growth at 0.01 µM (HOP-92): 121% | growth at 10 µM (HCT-15): -18% | growth at 0.01 µM (NCI-H522): 84% | growth at 100 µM (IGROV-1): -38% | CC50 (NCI-H322M; [6]): > 100 µM | TGI (NCI-H322M; read-out: TGI): 4.48 µM | GI50 (NCI-H322M): 0.501 µM | TGI (NCI-H322M; read-out: pTGI (converted)): 4.47 µM | TGI (OVCAR-8; read-out: TGI): 3.69 µM | GI50 (OVCAR-8): 0.257 µM | CC50 (OVCAR-8): > 100 µM | TGI (OVCAR-8; read-out: pTGI (converted)): 3.72 µM | CC50 (BT-549; [6]): > 100 µM | TGI (BT-549; read-out: TGI): 4.18 µM | GI50 (BT-549): 0.851 µM | TGI (BT-549; read-out: pTGI (converted)): 4.17 µM | growth at 0.01 µM (NCI-H226): 92% | IC50 (HUVEC): 0.067 µM | growth at 0.1 µM (EKVX): 86% | growth at 1 µM (MOLT-4): 11% | IC50 (HMEC-1): 0.061 µM | TGI (NCI/ADR-RES [3]; read-out: TGI): 11.3 µM | GI50 (NCI/ADR-RES [3]): 0.309 µM | CC50 (NCI/ADR-RES [3]): > 100 µM | TGI (NCI/ADR-RES [3]; read-out: pTGI (converted)): 11.2 µM | growth at 1 µM (MCF7): -8% | CC50 (SNB-19; [6]): > 100 µM | TGI (SNB-19; read-out: TGI): 13.7 µM | GI50 (SNB-19): 0.525 µM | TGI (SNB-19; read-out: pTGI (converted)): 13.8 µM | growth at 0.01 µM (NCI/ADR-RES [4]): 100% | growth at 0.01 µM (NCI-H460): 100% | growth at 0.1 µM (Hs-578T): 106% | CC50 (RPMI-8226): > 100 µM | TGI (RPMI-8226; read-out: TGI): 1.98 µM | GI50 (RPMI-8226): 0.219 µM | TGI (RPMI-8226; read-out: pTGI (converted)): 2 µM | growth at 10 µM (CCRF-CEM [5]): 5%

C#C[C@@]1(O)[C@@H](CO)O[C@@H](n2ccc3c(N)ncnc32)[C@@H]1O
growth at 0.01 µM (A498): 85% | growth at 0.1 µM (CCRF-CEM [1]): 101% | TGI (M14; read-out: TGI): 3 µM | GI50 (M14): 1.41 µM | CC50 (M14; [7]): 6.31 µM | TGI (M14; read-out: pTGI (converted)): 3.02 µM | growth at 0.1 µM (HL-60(TB)): 105% | growth at 0.01 µM (HT-29): 99% | growth at 0.1 µM (786-0): 92% | growth at 0.1 µM (OVCAR-4): 97% | growth at 1 µM (KM12): 67% | growth at 10 µM (ACHN): -18% | growth at 0.1 µM (Malme-3M): 97% | growth at 1 µM (UACC-62): 82% | growth at 0.01 µM (HOP-92): 92% | growth at 10 µM (HCT-15): -24% | growth at 0.01 µM (NCI-H522): 90% | growth at 100 µM (IGROV-1): -28% | TGI (NCI-H322M; read-out: TGI): 6.08 µM | GI50 (NCI-H322M): 1.29 µM | CC50 (NCI-H322M; [7]): 50.1 µM | TGI (NCI-H322M; read-out: pTGI (converted)): 6.03 µM | TGI (OVCAR-8; read-out: TGI): 4.11 µM | GI50 (OVCAR-8): 1.02 µM | CC50 (OVCAR-8): 34.7 µM | TGI (OVCAR-8; read-out: pTGI (converted)): 4.07 µM | TGI (BT-549; read-out: TGI): 3.64 µM | GI50 (BT-549): 1.62 µM | CC50 (BT-549; [7]): 8.13 µM | TGI (BT-549; read-out: pTGI (converted)): 3.63 µM | growth at 0.01 µM (NCI-H226): 94% | growth at 0.1 µM (EKVX): 92% | growth at 1 µM (MOLT-4): 38% | IC50 (HMEC-1): 0.061 µM | TGI (NCI/ADR-RES [3]; read-out: TGI): 7.28 µM | GI50 (NCI/ADR-RES [3]): 0.794 µM | CC50 (NCI/ADR-RES [3]): > 100 µM | TGI (NCI/ADR-RES [3]; read-out: pTGI (converted)): 7.24 µM | growth at 1 µM (MCF7): 13% | TGI (SNB-19; read-out: TGI): 6.6 µM | GI50 (SNB-19): 1.62 µM | CC50 (SNB-19; [7]): > 100 µM | TGI (SNB-19; read-out: pTGI (converted)): 6.61 µM | growth at 0.01 µM (NCI/ADR-RES [4]): 97% | growth at 0.01 µM (NCI-H460): 89% | growth at 0.1 µM (Hs-578T): 100% | CC50 (RPMI-8226): > 100 µM | TGI (RPMI-8226; read-out: TGI): > 100 µM | GI50 (RPMI-8226): 0.776 µM | TGI (RPMI-8226; read-out: pTGI (converted)): > 100 µM | growth at 10 µM (CCRF-CEM [5]): 14%
